CHRM5 PAM: human M5 muscarinic receptor positive allosteric modulators, primary screen, CHO-K1 cells, Fluo-8 calcium fluorescence. activation, % at 3 µM. Muscarinic acetylcholine receptor M5 (Homo sapiens), P08912. AID 624038, 2012. CHO-K1 hM5, ACh EC20 PAM; 0% = ACh EC20, 100% = ACh EC100. 0.3% of 360,000 active;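 active means activation above the run cutoff, the mean activation of all test compounds plus 3 SD, cut at about 18% in these data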
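System – CHO-K1 hM5 cells · Compound – 3 µM, single dose · Incubation – compound preincubation 140 s before EC20 acetylcholine addition · Technique – Fluo-8 calcium fluorescence · Measure – Max/basal fluorescence ratio as % of EC20–EC100 ACh window · Benchmarks – low control EC20 acetylcholine (0%), high control EC100 acetylcholine (100%) · Replication – singlicate, one well per test compound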
CHRM4 antagonist: human M4 muscarinic receptor antagonists, primary screen, CHO cells, Fluo-8 calcium fluorescence. Muscarinic acetylcholine receptor M4 (Homo sapiens), P08173. CHO-hM4 cells, ACh EC80. inhibition, % at 3 µM. 0.73% of 360,000 active. AID 624125, 2012;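 active means inhibition above its plate's cutoff, the mean inhibition of sample wells plus 3 SD, cut at about 27% in these data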
Target sequence (P08173 whole entry, looked up): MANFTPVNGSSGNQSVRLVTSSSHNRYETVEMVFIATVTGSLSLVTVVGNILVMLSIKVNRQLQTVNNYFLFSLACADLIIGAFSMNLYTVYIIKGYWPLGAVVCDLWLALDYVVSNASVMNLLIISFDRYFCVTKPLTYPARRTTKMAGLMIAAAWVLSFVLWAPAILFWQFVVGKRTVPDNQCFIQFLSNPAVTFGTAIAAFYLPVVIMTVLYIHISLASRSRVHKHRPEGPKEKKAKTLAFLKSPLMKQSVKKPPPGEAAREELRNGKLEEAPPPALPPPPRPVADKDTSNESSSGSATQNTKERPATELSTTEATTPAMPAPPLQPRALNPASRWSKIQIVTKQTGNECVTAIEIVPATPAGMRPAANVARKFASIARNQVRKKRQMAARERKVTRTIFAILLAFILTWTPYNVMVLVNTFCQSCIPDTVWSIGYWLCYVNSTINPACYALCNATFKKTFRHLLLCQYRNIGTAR
M5 ag: human M5 muscarinic receptor agonists, primary screen, CHO-K1 cells, Fluo-8 calcium fluorescence | CHO-K1 hM5 cells; 0% DMSO wells, 100% maximal acetylcholine response | activation, % at 3 µM | 0.19% of 360,000 active;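 active means activation above the run's mean over test compounds plus 3 SD, cut at about 23% in these data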;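 further: signal is peak over basal fluorescence ratio across the kinetic read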
M5 antag: human M5 muscarinic receptor antagonists, primary screen, CHO cells, Fluo-8 calcium fluorescence. 0.59% of 360,000 active. inhibition, % at 3 µM. Muscarinic acetylcholine receptor M5 (Homo sapiens), P08912. CHO-hM5 cells, ACh EC80;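 active means inhibition above a per-plate cutoff, the mean of that plate's test compounds plus 3 SD, cut at about 27% in these data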
CHRM4 agonist: human M4 muscarinic receptor agonists, primary screen, CHO-K1 cells, Fluo-8 calcium fluorescence; 0.14% of 360,000 active; activation, % at 3 µM; CHO-K1 hM4/Gqi5; vehicle 0%, full acetylcholine response 100%; Muscarinic acetylcholine receptor M4 (Homo sapiens), P08173;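 active means activation above the run mean over all test wells plus 3 SD, cut at about 32% in these data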;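 further: peak over basal fluorescence ratio per well then scaled between controls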
M4 PAM: human M4 muscarinic receptor positive allosteric modulators, primary screen, CHO-K1 cells, Fluo-8 calcium fluorescence | Muscarinic acetylcholine receptor M4 (Homo sapiens), P08173 | CHO-K1 hM4/Gqi5, ACh EC20; 0% = ACh EC20, 100% = maximal ACh | activation, % at 3 µM | 0.4% of 360,000 active;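 active means activation above its plate's cutoff, the mean activation of sample wells plus 3 SD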
Numbers stand for hits; ! = not active in a repeat. An excerpt weighted towards active compounds, which were near 1.9% of everything screened.

How did COc1ccc(S(=O)(=O)N2CCc3ccccc32)cc1C(=O)Nc1ccc(C(N)=O)cc1 do in these assays?
CHRM5 PAM: inactive; CHRM4 antagonist: inactive; M5 ag: inactive; M5 antag: 37; CHRM4 agonist: inactive; M4 PAM: inactive

Results for CN1CCN(c2ccc([N+](=O)[O-])cc2C(=O)c2ccc(Br)cc2)CC1 ?
CHRM5 PAM: inactive; CHRM4 antagonist: inactive; M5 ag: inactive; M5 antag: 37.5; CHRM4 agonist: inactive; M4 PAM: inactive

What do the screens show for `COC(=O)c1[nH]c2c(c1C)C(=O)CC(c1cccs1)C2` (stereo not given)?
CHRM5 PAM: inactive; CHRM4 antagonist: inactive; M5 ag: inactive; M5 antag: inactive; CHRM4 agonist: inactive; M4 PAM: 30

What do the screens show for `Cc1[nH]nc(-c2ccc(OCc3cnn(-c4ccccc4)c3)cc2O)c1Oc1ccccc1F`?
CHRM5 PAM: inactive; CHRM4 antagonist: inactive; M5 ag: inactive; M5 antag: inactive; CHRM4 agonist: inactive; M4 PAM: 24

Results for CNC(=S)N/N=C(\C)c1ccc(C)c(C)c1 ?
CHRM5 PAM: inactive; CHRM4 antagonist: 27; M5 ag: inactive; M5 antag: inactive; CHRM4 agonist: inactive; M4 PAM: inactive

What do the screens show for `O=[N+]([O-])c1ccc2c(c1)C(O)n1ncnc1S2` (stereo not given)?
CHRM5 PAM: inactive; CHRM4 antagonist: inactive; M5 ag: inactive; M5 antag: inactive; CHRM4 agonist: inactive; M4 PAM: inactive

Results for Cc1ccc2nc(C3CCCCC3)c(Cc3ccccc3)n2c1 ?
CHRM5 PAM: inactive; CHRM4 antagonist: inactive; M5 ag: inactive; M5 antag: inactive; CHRM4 agonist: inactive; M4 PAM: inactive

What do the screens show for `CCCc1nc2ccc(Cl)cn2c1Cc1ccccc1`?
CHRM5 PAM: inactive; CHRM4 antagonist: inactive; M5 ag: inactive; M5 antag: inactive; CHRM4 agonist: inactive; M4 PAM: inactive

What do the screens show for `CC(=O)Nc1ccc(-c2ccnc3c2CC(C(=O)NCCC(F)(F)F)O3)cc1` (stereo not given)?
CHRM5 PAM: inactive; CHRM4 antagonist: inactive; M5 ag: inactive; M5 antag: inactive; CHRM4 agonist: inactive; M4 PAM: inactive

Results for Cc1cc(=O)oc2cc(OC(=O)c3ccccc3)ccc12 ?
CHRM5 PAM: inactive; CHRM4 antagonist: inactive; M5 ag: inactive; M5 antag: inactive; CHRM4 agonist: inactive; M4 PAM: inactive

How did CCOC(=O)c1c(NC(=O)CSc2nnc(-c3ccc(C)cc3)o2)sc(C(C)=O)c1C do in these assays?
CHRM5 PAM: inactive; CHRM4 antagonist: inactive; M5 ag: inactive; M5 antag: inactive; CHRM4 agonist: inactive; M4 PAM: inactive

How did O=C(Cc1cccc2c(=O)cc(-c3ccccc3)oc12)OCCN1CCOCC1 do in these assays?
CHRM5 PAM: inactive; CHRM4 antagonist: inactive; M5 ag: inactive; M5 antag: inactive; CHRM4 agonist: inactive; M4 PAM: inactive

What do the screens show for `O=C1CC(N2CCN(C/C=C/c3ccccc3)CC2)C(=O)N1CCc1ccccc1` (stereo not given)?
CHRM5 PAM: inactive; CHRM4 antagonist: inactive; M5 ag: inactive; M5 antag: inactive; CHRM4 agonist: inactive; M4 PAM: inactive

What do the screens show for `CCCNC(=O)C1(C)CCCN(C(=O)Cc2ccc3ccccc3c2)C1` (stereo not given)?
CHRM5 PAM: inactive; CHRM4 antagonist: inactive; M5 ag: inactive; M5 antag: inactive; CHRM4 agonist: inactive; M4 PAM: inactive

Results for O=C(/C(=C/c1ccc(Cl)cc1)c1nc2ccccc2[nH]1)c1ccccc1 ?
CHRM5 PAM: inactive; CHRM4 antagonist: 38; M5 ag: inactive; M5 antag: inactive; CHRM4 agonist: inactive; M4 PAM: inactive

Results for COC(=O)C[C@@H]1C=C[C@@H](NS(=O)(=O)c2ccc(OC)cc2)[C@@H](CO)O1 ?
CHRM5 PAM: inactive; CHRM4 antagonist: inactive; M5 ag: inactive; M5 antag: inactive; CHRM4 agonist: inactive; M4 PAM: inactive

What do the screens show for `COc1ccc(C(=O)OCC(=O)NC(=O)Nc2ccccc2F)c(OC)c1`?
CHRM5 PAM: inactive; CHRM4 antagonist: inactive; M5 ag: inactive; M5 antag: inactive; CHRM4 agonist: inactive; M4 PAM: 21
